From paper PMC6287413 (Drug Design, Development and Therapy, 2018) come the findings set out here.

SMILES strings stand for the structures. Where a SMILES comes first, the peptide text is derived from it.

The assay addresses T1, PTP1B (Homo sapiens, UniProt P18031).
T1 sequence (P18031 1-435): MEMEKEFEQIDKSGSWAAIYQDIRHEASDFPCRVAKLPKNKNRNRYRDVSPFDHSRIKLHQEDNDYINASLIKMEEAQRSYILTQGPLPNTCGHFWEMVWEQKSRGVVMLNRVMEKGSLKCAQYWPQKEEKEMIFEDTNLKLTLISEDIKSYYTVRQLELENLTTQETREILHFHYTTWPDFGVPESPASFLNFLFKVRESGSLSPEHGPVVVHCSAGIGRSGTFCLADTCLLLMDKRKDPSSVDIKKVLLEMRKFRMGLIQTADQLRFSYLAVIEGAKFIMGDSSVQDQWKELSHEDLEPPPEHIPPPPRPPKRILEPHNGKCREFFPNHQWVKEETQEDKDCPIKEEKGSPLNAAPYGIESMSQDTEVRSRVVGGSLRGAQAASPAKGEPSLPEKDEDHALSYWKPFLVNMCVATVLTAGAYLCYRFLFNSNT
The assay is described as follows: Inhibitory activity analysis with recombinant PTP1B phosphatase. Type of assay: biochemical. The method, boiled down: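 Recombinant phosphatase at 1.5 µg/mL […] final in 10 mM HEPES, pH 7.4. Each enzyme was left untreated (control) or treated with peptide solutions over a range of concentrations and incubation times, at 37°C. Para-nitrophenyl phosphate (2 mM) was the chromogenic substrate, read at 405 nm. Every experiment was run three or more times.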
A word on the IC50: it is the point on the concentration scale where inhibition reaches its midpoint. As for `N[C@@H](Cc1ccccc1)C(=O)N[C@@H](Cc1ccccc1)C(=O)N[C@@H](CC(=O)O)C(=O)O` [Phe-Phe-Asp] (H-Phe-Phe-Asp-OH), the half-inhibitory concentration (IC50) was found to be 104 ± 15.9 µM. Consider `N[C@@H](Cc1ccccc1)C(=O)N[C@@H](CC(=O)O)C(=O)O` [Phe-Asp] (H-Phe-Asp-OH), for which the IC50 came out at 52.1 ± 1.4 µM. Turning to `N[C@@H](CC(=O)O)C(=O)N[C@@H](Cc1ccccc1)C(=O)O` [Asp-Phe] (H-Asp-Phe-OH), the IC50 came to 52.6 ± 3.7 µM. On to `N[C@@H](Cc1ccccc1)C(=O)N[C@@H](CC(=O)O)C(=O)N[C@@H](Cc1ccccc1)C(=O)O` [Phe-Asp-Phe] (H-Phe-Asp-Phe-OH), for which the half-maximal inhibitory concentration (IC50) came out at 255 ± 29.4 µM.
